Results: ChEMBL document CHEMBL4130534, “Genomics-Driven Discovery of Chlorinated Cyclic Hexapeptides Ulleungmycins A and B from a Streptomyces Species” (2017)
Converted amounts (≈) assume the structure as drawn. Square brackets hold non-standard residues; d marks the D form. Peptide text beside a SMILES is read from it. Trp(5-Cl) = N[C@@H](Cc1c[nH]c2ccc(Cl)cc12)C(=O)O; dAsn(3R-OH) = NC(=O)[C@H](O)[C@@H](N)C(=O)O; aIle = CC[C@@H](C)[C@H](N)C(=O)O; Orn = NCCC[C@H](N)C(=O)O

Experiments:
Format in all cases: functional
Staphylococcus aureus [1] = assay: Antibacterial activity against methicillin-resistant Staphylococcus aureus CCARM 3167 after 24 hrs by broth microdilution method; conditions: CCARM 3167, 24 h
Method in brief: (§1)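 Broth microdilution in Mueller−Hinton broth. Strains grown to mid-log phase in the same medium and diluted 1000-fold, then inoculated at 10^5 cells/mL. Compounds dissolved in DMSO (final ≤0.05%) and tested as serial 2-fold dilutions; 0.05% DMSO as vehicle control. Incubated 24 h at 37 °C with growth read as absorbance at 650 nm. MIC taken as the lowest concentration completely inhibiting growth, in triplicate.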

Staphylococcus aureus [2] = assay: Antibacterial activity against quinolone-resistant Staphylococcus aureus CCARM 3505 after 24 hrs by broth microdilution method; conditions: CCARM 3505, 24 h; method in brief: as §1
Bacillus subtilis = assay: Antibacterial activity against Bacillus subtilis KCTC 1021 after 24 hrs by broth microdilution method; conditions: KCTC 1021, 24 h
Method in brief: (§2)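 Broth microdilution in Mueller–Hinton broth. Strains grown to mid-log phase and diluted 1000-fold in the same medium. Cells at 10^5/mL, 0.2 mL/well. Test samples prepared in DMSO (final ≤0.05%), with 0.05% DMSO as vehicle control. Serial 2-fold dilutions, 24 h at 37 °C. Growth read as absorbance at 650 nm. MIC is the lowest concentration giving complete growth inhibition, done in triplicate.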

Enterococcus faecalis = assay: Antibacterial activity against Enterococcus faecalis KCTC 5191 after 24 hrs by broth microdilution method; conditions: KCTC 5191, 24 h; method in brief: as §2
Escherichia coli = assay: Antibacterial activity against Escherichia coli CCARM 1356 after 24 hrs by broth microdilution method; conditions: CCARM 1356, 24 h; method in brief: as §2
Staphylococcus aureus [3] = assay: Antibacterial activity against Staphylococcus aureus RN4220 after 24 hrs by broth microdilution method; conditions: RN4220, 24 h; method in brief: as §1
Streptococcus pneumoniae = assay: Antibacterial activity against Streptococcus pneumoniae KCTC 5412 after 24 hrs by broth microdilution method; conditions: KCTC 5412, 24 h
Method in brief: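 Broth microdilution with cells grown in Todd–Hewitt medium instead of Mueller–Hinton broth. Cells at 10^5/mL, 0.2 mL/well. Test samples prepared in DMSO (final ≤0.05%), with 0.05% DMSO as vehicle control. Serial 2-fold dilutions, 24 h at 37 °C. Growth read as absorbance at 650 nm. MIC is the lowest concentration giving complete growth inhibition, done in triplicate.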

Pseudomonas aeruginosa = assay: Antibacterial activity against Pseudomonas aeruginosa KCTC 2004 after 24 hrs by broth microdilution method; conditions: KCTC 2004, 24 h; method in brief: as §2

SMILES | MIC (Staphylococcus aureus [1]) | MIC (Staphylococcus aureus [2]) | MIC (Bacillus subtilis) | MIC (Enterococcus faecalis) | MIC (Escherichia coli) | MIC (Staphylococcus aureus [3]) | MIC (Streptococcus pneumoniae) | MIC (Pseudomonas aeruginosa)
O=C(O)c1cn(C2CC2)c2cc(N3CCNCC3)c(F)cc2c1=O [CIPROFLOXACIN] | 4 µg/mL (≈ 12.1 µM) | 32 µg/mL (≈ 96.6 µM) | 0.015 µg/mL (≈ 0.0453 µM) | 1 µg/mL (≈ 3.02 µM) | 64 µg/mL (≈ 193 µM) | – | – | –
CC[C@@H](C)[C@@H]1NC(=O)[C@@H](CCC(C)C)NC(=O)[C@@H](C(C)C)NC(=O)[C@H](Cc2c[nH]c3ccc(Cl)cc23)NC(=O)[C@@H]([C@@H](O)C(N)=O)NC(=O)[C@H](CCCN)NC1=O | 16 µg/mL (≈ 19.9 µM) | 8 µg/mL (≈ 9.95 µM) | 8 µg/mL (≈ 9.95 µM) | 8 µg/mL (≈ 9.95 µM) | 128 µg/mL (≈ 159 µM) | 16 µg/mL (≈ 19.9 µM) | 16 µg/mL (≈ 19.9 µM) | 128 µg/mL (≈ 159 µM)
CC[C@@H](C)[C@@H]1NC(=O)[C@@H](CC(C)C)NC(=O)[C@@H](C(C)C)NC(=O)[C@H](Cc2c[nH]c3ccc(Cl)cc23)NC(=O)[C@@H]([C@@H](O)C(N)=O)NC(=O)[C@H](CCCN)NC1=O (cyclo([Orn][dAsn(3R-OH)][Trp(5-Cl)][dV][dL][aIle])) | 32 µg/mL (≈ 40.5 µM) | 16 µg/mL (≈ 20.2 µM) | 8 µg/mL (≈ 10.1 µM) | 8 µg/mL (≈ 10.1 µM) | 64 µg/mL (≈ 81 µM) | 16 µg/mL (≈ 20.2 µM) | 8 µg/mL (≈ 10.1 µM) | 128 µg/mL (≈ 162 µM)
